Reference: ChEMBL document CHEMBL1151771, “Lanostane-type triterpenes from the mushroom Astraeus pteridis with antituberculosis activity” (J Nat Prod, 2008)
Converted amounts (≈) assume the structure as drawn.

Experiments:
[1] = test system: Mycobacterium tuberculosis; assay: Antimicrobial activity against Mycobacterium tuberculosis H37Rv by Alamar blue assay; format: functional
In short: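 M. tuberculosis H37Rv (ATCC27294) in microplate Alamar Blue assay, fluorescence read-out. MIC taken as lowest concentration giving 90% fluorescence reduction relative to controls. Rifampin run in each test as positive quality control.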

[2] = test system: Vero; assay: Cytotoxicity against african green monkey Vero cells upto 100 uM; format: cell-based; details: chlorocebus sabaeus
In short: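 Vero cells (ATCC CCL-81) tested with a nonradioactive cell proliferation (CellTiter 96) assay. IC50 taken as the reciprocal dilution giving 50% inhibition of Vero cells.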

Row | SMILES | MIC [1] [µg/mL] | Activity [2]
1 | C[C@H]([C@@H]1CC[C@H](C)C(=O)O1)[C@H]1CC[C@@]2(C)C3=C(CC[C@]12C)[C@@]1(C)CC[C@@H](O)C(C)(C)[C@@H]1CC3 | 58 (≈ 127 µM) | Non-toxic
2 | C[C@H]([C@@H]1CC[C@H](C)[C@@H](O)O1)[C@H]1CC[C@@]2(C)C3=C(CC[C@]12C)[C@@]1(C)CC[C@@H](O)C(C)(C)[C@@H]1CC3 | 34 (≈ 74.1 µM) | Non-toxic
3 | C[C@H]([C@@H]1CC[C@H](C)C(=O)O1)[C@H]1CC[C@@]2(C)C3=C(CC[C@]12C)[C@@]1(C)CCC(=O)C(C)(C)[C@@H]1CC3 [ASTRAHYGRONE] | 64 (≈ 141 µM) | Non-toxic
4 | C[C@H]([C@@H]1CC[C@H](C)[C@@H](O)O1)[C@H]1CC[C@@]2(C)C3=C(CC[C@]12C)[C@@]1(C)CC[C@H](O)C(C)(C)[C@@H]1CC3 [ASTRAPTERIDIOL] | > 64 | Non-toxic
5 | C[C@H]([C@@H]1CC[C@H](C)[C@@H](O)O1)[C@H]1CC[C@@]2(C)C3=C(CC[C@]12C)[C@@]1(C)CCC(=O)C(C)(C)[C@@H]1CC3 [ASTRAPTERIDONE] | > 64 | Non-toxic
